The record followed here is ChEMBL document CHEMBL4177770, “Discovery of MK-6169, a Potent Pan-Genotype Hepatitis C Virus NS5A Inhibitor with Optimized Activity against Common Resistance-Associated Substitutions” (J Med Chem, 2018).

Molecules are shown by their SMILES. Positions count from the first letter of the chain named.

Data set [1] in a line: AUC in Wistar Han rat at 10 mg/kg, po by LC/MS method. Format: ADME, organism-based. Conditions: in vivo. A digest of the protocol: (§1)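 Male Wistar Han rats, two per dosing group, dosed orally at 10 mg/kg in 10% TWEEN. Plasma was separated from collected blood by centrifugation and analysed by LC/MS.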
Data set [2] in a line: Clearance in Wistar Han rat at 2 mg/kg, iv by LC/MS method. Format: ADME, organism-based. The note with it: in vivo. A digest of the protocol:
(§2)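 Male Wistar Han rats, two per group, dosed IV at 2 mg/kg in 60% PEG200. Plasma was obtained by centrifuging the blood, and compound concentrations were measured by LC/MS.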

Data set [3] in a line: Drug level in Wistar Han rat at 10 mg/kg, po measured at 24 hrs by LC/MS method. It counts as ADME, organism-based. Conditions: in vivo, read-out: Drug uptake. The method in brief:
as §1

Data set [4] concerns the target T1, Nonstructural protein 5A (Hepatitis C virus) (UniProt Q5L478).
T1 sequence (whole entry): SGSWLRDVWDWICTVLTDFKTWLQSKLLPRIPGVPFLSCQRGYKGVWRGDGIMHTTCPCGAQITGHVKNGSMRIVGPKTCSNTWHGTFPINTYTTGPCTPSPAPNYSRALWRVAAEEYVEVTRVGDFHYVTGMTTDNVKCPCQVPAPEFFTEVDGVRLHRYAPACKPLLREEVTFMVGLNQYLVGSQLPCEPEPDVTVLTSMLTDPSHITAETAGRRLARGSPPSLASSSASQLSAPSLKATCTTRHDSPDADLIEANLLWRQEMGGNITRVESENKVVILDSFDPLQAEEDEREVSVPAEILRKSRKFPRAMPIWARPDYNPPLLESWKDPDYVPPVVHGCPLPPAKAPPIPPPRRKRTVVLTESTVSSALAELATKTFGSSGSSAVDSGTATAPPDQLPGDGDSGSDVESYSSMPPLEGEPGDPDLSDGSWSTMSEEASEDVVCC
The experiment in a line: Inhibition of NS5A L31M mutant in HCV genotype 2b infected in HuH7 replicon cells assessed as decrease in viral replication after 3 days by RT-PCR method. Format: cell-based. Conditions: Hepatitis C virus subtype 2b.

For data set [5], the target named is T1, Nonstructural protein 5A (Hepatitis C virus). The experiment in a line: Inhibition of NS5A in HCV genotype 3a infected in HuH7 replicon cells assessed as decrease in viral replication after 3 days by RT-PCR method. Format: cell-based. The note with it: Hepatitis C virus subtype 3a. Background: A replicon is a self-replicating genome or part of one, used to study replication in cells.

Data set [6] relates to T2, Nonstructural protein 5A (Hepatitis C virus), Q5L478 [Y93H].
T2 sequence (whole entry): T1 sequence (whole entry) with Y93H
The experiment in a line: Inhibition of NS5A Y93H mutant in HCV genotype 1a infected in HuH7 replicon cells assessed as decrease in viral replication after 3 days by RT-PCR method. It counts as cell-based. Conditions: Hepatitis C virus subtype 1a.

Data set [7] has as its target T1, Nonstructural protein 5A (Hepatitis C virus). Put plainly: Inhibition of NS5A in HCV genotype 1b infected in HuH7 replicon cells assessed as decrease in viral replication after 3 days by RT-PCR method. It counts as cell-based. The note with it: Hepatitis C virus subtype 1b.
Data set [8] can be described thus: Cmax in Wistar Han rat at 10 mg/kg, po by LC/MS method. Format: ADME, organism-based. On the set-up: dose 10 mg/kg, route oral. The note with it: in vivo. A digest of the protocol:
as §1

Data set [9] in a line: Half life in Wistar Han rat at 2 mg/kg, iv by LC/MS method. The note with it: in vivo. It counts as ADME, organism-based. The method in brief:
as §2

Data set [10] is described as follows: Oral bioavailability in Wistar Han rat at 10 mg/kg by LC/MS method. Format: ADME, organism-based. The note with it: in vivo. A digest of the protocol: as §1
For data set [11], the target named is T1, Nonstructural protein 5A (Hepatitis C virus). Put plainly: Inhibition of NS5A in HCV genotype 4a infected in HuH7 replicon cells assessed as decrease in viral replication after 3 days by RT-PCR method. It counts as cell-based. The note with it: Hepatitis C virus subtype 4a.
For data set [12] the target is unchanged. The experiment in a line: Inhibition of NS5A in HCV genotype 1a infected in HuH7 replicon cells assessed as decrease in viral replication after 3 days by RT-PCR method. Format: cell-based. The note with it: Hepatitis C virus subtype 1a.
The target is the same in data set [13]. Put plainly: Inhibition of NS5A L31V mutant in HCV genotype 1a infected in HuH7 replicon cells assessed as decrease in viral replication after 3 days by RT-PCR method. Format: cell-based. Conditions: Hepatitis C virus subtype 1a.

For the compound `COC(=O)N[C@H](C(=O)N1CCC[C@H]1c1ncc(-c2cc(F)c3c(c2)O[C@@H](c2ccc(C4CC4)s2)n2c-3cc3cc(-c4cnc([C@@H]5CCCN5C(=O)[C@@H](NC(=O)OC)[C@H]5CCOC(C)(C)C5)[nH]4)ccc32)[nH]1)C(C)C`, in data set [1], the AUC is 0.24 µM·h. The compound also displayed a clearance in data set [2] of 11 mL/min/kg. Also, in [3], the concentration at 24 h turned out to be 1 nM. Also, the EC90 came to 27 pM in data set [4]; 9 pM in [5]; 18 pM in data set [6]; 7 pM in [7]; 7 pM in [11]; 4 pM in data set [12]. Besides, in data set [13], the EC90 was found to be 2 pM. Besides, in data set [8], the Cmax was 25 nM. This compound had a half-life in data set [9] of 5.2 h. This compound also had a bioavailability in data set [10] of 1.6%.
Consider `COC(=O)N[C@H](C(=O)N1CCC[C@H]1c1ncc(-c2cc(F)c3c(c2)O[C@@H](c2ccc4c(c2)OCCC4)n2c-3cc3cc(-c4cnc([C@@H]5CCCN5C(=O)[C@@H](NC(=O)OC)[C@@H]5CCOC(C)(C)C5)[nH]4)ccc32)[nH]1)C(C)C`, for which the AUC in data set [1] came to 0.08 µM·h. Besides, the clearance in [2] is 25 mL/min/kg. The concentration at 24 h in data set [3] was 1 nM. The concentration for an effect of 90% (EC90) in [4] is 17 pM; in data set [5], 7 pM; in [6] it was 48 pM; in [7], 5 pM; in data set [11] it was 5 pM; in data set [12] it was 3 pM. The EC90 in [13] came to 4 pM. This compound also displayed a Cmax in [8] of 10 nM. This compound also had a half-life in data set [9] of 3.8 h. In data set [10], this compound showed a bioavailability of 1.2%.
`COC(=O)N[C@H](C(=O)N1CCC[C@H]1c1ncc(-c2cc(F)c3c(c2)O[C@@H](c2cnc(C4CC4)s2)n2c-3cc3cc(-c4cnc([C@@H]5CCCN5C(=O)[C@@H](NC(=O)OC)[C@@H]5CCOC(C)(C)C5)[nH]4)ccc32)[nH]1)C(C)C`: the AUC in data set [1] is 0.51 µM·h. For the same compound, the clearance in [2] was determined as 9 mL/min/kg. In data set [3], the concentration at 24 h was determined as 4 nM. Also, the EC90 amounted to 15 pM in data set [4]; 15 pM in data set [5]; 29 pM in [6]; 6 pM in data set [7]; 7 pM in data set [11]; 6 pM in [12]. Also, the EC90 in data set [13] turned out to be 6 pM. The same compound came in with a Cmax in data set [8] of 60 nM. This compound showed a half-life in data set [9] of 4 h. Further, the bioavailability in data set [10] amounted to 2.8%.
As for `CCc1ncc([C@@H]2Oc3cc(-c4cnc([C@@H]5CCCN5C(=O)[C@@H](NC(=O)OC)C(C)C)[nH]4)cc(F)c3-c3cc4cc(-c5cnc([C@@H]6CCCN6C(=O)[C@@H](NC(=O)OC)[C@@H]6CCOC(C)(C)C6)[nH]5)ccc4n32)s1`, the exposure (AUC) in [1] stood at 0.05 µM·h. In [2], the clearance was 29 mL/min/kg. The concentration at 24 h in data set [3] came out at 1 nM. Besides, the EC90 in [4] is 41 pM; in [5], 6 pM; in data set [6], 17 pM; in data set [7] it was 5 pM; in [11], 4 pM; in [12], 6 pM. The EC90 in [13] was determined as 5 pM. Also, the highest level in data set [8] (Cmax) was 10 nM. This compound gave a half-life in data set [9] of 5.3 h. Also, in [10], the bioavailability came out at 0.8%.
`CCCc1ncc([C@@H]2Oc3cc(-c4cnc([C@@H]5CCCN5C(=O)[C@@H](NC(=O)OC)C(C)C)[nH]4)cc(F)c3-c3cc4cc(-c5cnc([C@@H]6CCCN6C(=O)[C@@H](NC(=O)OC)[C@@H]6CCOC(C)(C)C6)[nH]5)ccc4n32)s1` gave an AUC in data set [1] of 0.08 µM·h. In [2], this compound showed a clearance of 21 mL/min/kg. Also, in data set [3], the concentration at 24 h was 1 nM. In addition, the EC90 in data set [4] came to 15 pM; in data set [5], 8 pM; in data set [6] it was 18 pM; in data set [7] it was 5 pM; in data set [11] it was 6 pM; in [12], 4 pM. Also, the 90% effect concentration (EC90) in data set [13] turned out to be 6 pM. This compound also had a Cmax in [8] of 20 nM. This compound also gave a half-life in [9] of 4.5 h. For the same compound, the bioavailability in data set [10] was determined as 1%.
With `COC(=O)N[C@H](C(=O)N1CCC[C@H]1c1ncc(-c2cc(F)c3c(c2)O[C@@H](c2cc4c(s2)CCC4)n2c-3cc3cc(-c4cnc([C@@H]5CCCN5C(=O)[C@@H](NC(=O)OC)[C@@H]5CCOC(C)(C)C5)[nH]4)ccc32)[nH]1)C(C)C`, the AUC in [1] was determined as 1.9 µM·h. This compound also displayed a clearance in data set [2] of 9 mL/min/kg. Besides, in data set [3], the concentration at 24 h was determined as 6 nM. The EC90 in data set [4] came out at 43 pM; in [5], 9 pM; in data set [6], 117 pM; in data set [7] it was 6 pM; in data set [11], 6 pM; in data set [12], 5 pM. Further, the EC90 in data set [13] came out at 6 pM. In [8], this compound showed a Cmax of 290 nM. The compound further had a half-life in data set [9] of 4.3 h. This compound also showed a bioavailability in [10] of 10.2%.
`COC(=O)N[C@H](C(=O)N1CCC[C@H]1c1ncc(-c2cc(F)c3c(c2)O[C@@H](c2ccc(C(C)C)s2)n2c-3cc3cc(-c4cnc([C@@H]5CCCN5C(=O)[C@@H](NC(=O)OC)[C@@H]5CCOC(C)(C)C5)[nH]4)ccc32)[nH]1)C(C)C` had an AUC in data set [1] of 0.8 µM·h. Besides, the clearance in [2] is 5 mL/min/kg. In addition, the concentration at 24 h in data set [3] was determined as 4 nM. The EC90 in [4] amounted to 38 pM; in data set [5], 6 pM; in data set [6], 36 pM; in data set [7], 5 pM; in [11] it was 6 pM; in data set [12], 4 pM. In addition, the 90% effect concentration (EC90) in data set [13] stood at 4 pM. The same compound returned a Cmax in data set [8] of 100 nM. The same compound showed a half-life in data set [9] of 9.6 h. Further, the bioavailability in [10] worked out at 2.7%.
As to `CCc1ccc([C@@H]2Oc3cc(-c4cnc([C@@H]5CCCN5C(=O)[C@@H](NC(=O)OC)C(C)C)[nH]4)cc(F)c3-c3cc4cc(-c5cnc([C@@H]6CCCN6C(=O)[C@@H](NC(=O)OC)[C@@H]6CCOC(C)(C)C6)[nH]5)ccc4n32)s1`, in [1], the AUC amounted to 0.78 µM·h. The compound further yielded a clearance in data set [2] of 8 mL/min/kg. The concentration at 24 h in [3] was 4 nM. In addition, the EC90 amounted to 28 pM in [4]; 9 pM in [5]; 38 pM in [6]; 6 pM in data set [7]; 7 pM in data set [11]; 5 pM in data set [12]. Moreover, in data set [13], the EC90 turned out to be 3 pM. For the same compound, in [8], the Cmax came out at 110 nM. In data set [9], the half-life is 5.2 h. This compound yielded a bioavailability in [10] of 3.5%.
The compound `CCc1ccc([C@@H]2Oc3cc(-c4cnc([C@@H]5CCCN5C(=O)[C@@H](NC(=O)OC)[C@@H]5CCOC(C)(C)C5)[nH]4)cc(F)c3-c3cc4cc(-c5cnc([C@@H]6CCCN6C(=O)[C@@H](NC(=O)OC)C(C)C)[nH]5)ccc4n32)s1` registered an AUC in data set [1] of 0.23 µM·h. Moreover, in data set [2], the clearance was found to be 9 mL/min/kg. The concentration at 24 h in data set [3] turned out to be 2 nM. In addition, the EC90 in data set [4] was 349 pM; in [5] it was 82 pM; in [6], 155 pM; in data set [7] it was 67 pM; in [11], 106 pM; in data set [12] it was 33 pM. Further, the EC90 in data set [13] worked out at 46 pM. Further, the highest level in [8] (Cmax) was 20 nM. The same compound showed a half-life in data set [9] of 5.9 h. The compound also registered a bioavailability in data set [10] of 1.2%.

The term AUC denotes concentration integrated over time. A low value points to less exposure. For orientation: clearance means a measure of how efficiently the substance is removed, as volume per time. By EC90 is commonly meant the concentration needed for an effect of 90%. The term Cmax denotes the highest concentration seen after dosing. One may read the half-life as the time in which the quantity being followed falls by half. Broadly, the bioavailability is dose-corrected exposure relative to a reference, in per cent. A low value points to little systemic uptake.
